Series [1] in a line: Mouse liver microsome assay. The note with it: for metabolism of the C-4 carboxanilide aromatic ring: microsomal metabolism studies, in words; for CLint scaled at 0.08 uM: female, CD-1, mouse, liver microsomes, pH 7.4. The format is in vitro ADME. The method, boiled down: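 Pooled female CD-1 mouse liver microsomes in 0.1 M potassium phosphate (pH 7.4) with EDTA. Test compound (0.08 uM final) incubated with NADPH-regenerating system at 37 °C, shaken, in triplicate. At 0, 0.5, 1, 2 and 4 h, quenched with cold methanol containing 2 μM caffeine internal standard; UPLC-MS. Half-life from the decay slope; CLint scaled with 0.5 mg/mL protein, 45 mg microsome/g liver and 52 g liver/kg.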
For orientation: Microsomes from liver hold many membrane-bound enzymes, among them those of drug oxidation.

A short description of series [2]: Dose related exposure in the rat. Type of series: in vivo. The note with it: data not shown.
Another series in a line: Ames' assay. Type of series: cell-based.

Structures are written as SMILES.

Regarding `COc1ccc(NC(=O)[C@H]2c3ccccc3C(=O)N(CC(C)C)[C@@H]2c2cccs2)cc1Cl` (racemic) [10b], in series [1], the “metabolism of the C-4 carboxanilide aromatic ring” value is reported as “readily demethylated”.

In general, CLint scaled refers to the capacity of the preparation to metabolise the compound, expressed as a volume cleared per time. A higher CLint scaled goes with rapid turnover. With `CC(C)CN1C(=O)c2ccccc2[C@H](C(=O)Nc2cccc(C#N)c2)[C@H]1c1cccs1` (racemic) [10d], in series [1], the CLint scaled at 0.08 uM came out at 195 mL/min/kg and the “metabolism of the C-4 carboxanilide aromatic ring” value was “hydroxylated”.

In series [1], `CC(C)CN1C(=O)c2ccccc2[C@H](C(=O)Nc2ccc(F)c(C#N)c2)[C@H]1c1ccc(C#N)s1` (racemic) [11l] returned a CLint scaled at 0.08 uM of 44.7 mL/min/kg.

In series [1], `CC(C)CN1C(=O)c2ccccc2[C@H](C(=O)Nc2ccc(F)c(C#N)c2)[C@H]1c1cn[nH]c1` (racemic) [11t] registered a CLint scaled at 0.08 uM of 162 mL/min/kg. This CLint scaled at 0.08 uM lies about 3.6-fold higher than the previous one.

For `N#Cc1cc(NC(=O)[C@H]2c3ccccc3C(=O)N(CC(F)(F)F)[C@@H]2c2cn[nH]c2)ccc1F` (relative stereo) [13h, (3S*,4S*)-N-(3-Cyano-4-fluorophenyl)-1-oxo-3-(1H-pyrazol-4-yl)-2-(2,2,2-trifluoroethyl)-1,2,3,4-tetrahydroisoquinoline-4-carboxamide], in series [1], the CLint scaled at 0.08 uM was below 13.5 mL/min/kg.

Turning to `N#Cc1cc(NC(=O)[C@H]2c3ccccc3C(=O)N(CC(F)(F)F)[C@@H]2c2cccnc2)ccc1F` (relative stereo) [13i, (3S*,4S*)-N-(3-Cyano-4-fluorophenyl)-1-oxo-3-(pyridin-3-yl)-2-(2,2,2-trifluoroethyl)-1,2,3,4-tetrahydroisoquinoline-4-carboxamide], in series [2], the dose related exposure entry is “excellent dose related exposure”. This compound displayed a CLint scaled at 0.08 uM in series [1] of 33.1 mL/min/kg.

Regarding `N#Cc1cc(N)ccc1F` [3-cyano-4-fluoroaniline], the “Ames' assay result” value in “Ames' assay” is on record as “negative”.

These data come from paper PMC5573263 (Journal of medicinal chemistry, 2016).
